# Data from paper PMC8969127 (Molecular Pharmacology, 2022).
# Molecular target: CatSper (Homo sapiens, UniProt Q7RTX7+Q86XQ3+Q8NEC5+Q96P56)
# Test: Human sperm calcium influx assay, activation
# Format: cell-based
# Details: for EC50: pEC50, calcium influx, Steroid Alone; for EC50 / pEC50, calcium influx, Steroid Alone: human sperm, mean ±SD; for Emax: read-out: Emax, %, Steroid Alone; for Emax, %, Steroid Alone: percent of response to saturating PROG (3 µM); for fold less potent than PROG (calcium influx): relative to PROG
# In short: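 Semen from healthy donors was liquefied at 37 °C, washed twice in low pH/low K+ buffer (pH 6.7, 0.2 mM CaCl2), then loaded with 10 µM Fluo-4-AM plus 1 mM probenecid, 30 min, room temperature, dark. On FLIPR, buffer was added first, then openers 2 min later. Fluorescence was read for 7 min at 2-s intervals. EC50 came from 8-point, 3-fold dilutions in duplicate, peak height, four-parameter fit. Emax is relative to 3 µM progesterone. Activators were retested with 30 µM mibefradil.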
SMILES,EC50,Emax,"pEC50, calcium influx, Steroid Alone","Emax, %, Steroid Alone",fold less potent than PROG (calcium influx)
"CCCCC[C@H](O)/C=C/[C@H]1[C@H](O)CC(=O)[C@@H]1CCCCCCC(=O)O [compound 2, prostaglandin E1]",3.98 nM,101%,,,
"CC(=O)[C@H]1CC[C@H]2[C@@H]3CC[C@H]4C[C@H](O)CC[C@]4(C)[C@H]3CC[C@]12C [compound 10, 3α,5α-pregnanolone]",,,6.56 ± 0.21,85%,
"CC(=O)[C@H]1CC[C@H]2[C@@H]3CC[C@@H]4C[C@H](O)CC[C@]4(C)[C@H]3CC[C@]12C [compound 11, 3α,5β-pregnanolone]",,,6.26 ± 0.25,102%,
"CC(=O)[C@H]1CC[C@H]2[C@@H]3CC[C@H]4C[C@@H](O)CC[C@]4(C)[C@H]3CC[C@]12C [compound 12, 3β,5α-pregnanolone]",,,7.16 ± 0.11,99%,
"CC(=O)[C@H]1CC[C@H]2[C@@H]3CC[C@@H]4C[C@@H](O)CC[C@]4(C)[C@H]3CC[C@]12C [compound 13, 3β,5β-pregnanolone]",,,6.89 ± 0.20,92%,
"CC(=O)[C@H]1CC[C@H]2[C@@H]3CC[C@H]4CC(=O)CC[C@]4(C)[C@H]3CC[C@]12C [compound 14, 5α-dihydroprogesterone]",,,6.99 ± 0.05,87%,~30 fold
"CC(=O)[C@H]1CC[C@H]2[C@@H]3CC[C@H]4CC(=O)CC[C@]4(C)[C@H]3CC[C@]12C [compound 15, 5β-dihydroprogesterone]",,,6.87 ± 0.17,95%,~30 fold
"CC(=O)[C@H]1CC[C@H]2[C@@H]3C[C@@H]4O[C@@]45CC(=O)CC[C@]5(C)[C@H]3CC[C@]12C [compound 16, 5α,6α-epoxypregnan-3,20-dione]",832 nM,83%,,,
"CC(=O)[C@H]1CC[C@H]2[C@@H]3C[C@H]4O[C@]45CC(=O)CC[C@]5(C)[C@H]3CC[C@]12C [compound 17, 5β,6β-epoxypregnan-3,20-dione]",417 nM,84%,,,
"CC(=O)[C@H]1CC[C@H]2[C@@H]3CCC4=CC(=O)C(C)(C)C[C@]4(C)[C@H]3CC[C@]12C [compound 18, 2,2-dimethylprogesterone]",,,6.31 ± 0.16,99%,135 fold
"CC(=O)[C@H]1CC[C@H]2[C@@H]3C[C@@H](C)C4=CC(=O)CC[C@]4(C)[C@H]3CC[C@]12C [compound 19, 6β-methylprogesterone]",,,6.58 ± 0.12,90%,
"CC(=O)[C@H]1CC[C@H]2[C@@H]3C[C@H](C)C4=CC(=O)CC[C@]4(C)[C@H]3CC[C@]12C [compound 20, 6α-methylprogesterone]",,,6.16 ± 0.14,96%,190 fold
"CC(=O)[C@H]1CC[C@H]2[C@@H]3C[C@@H](O)C4=CC(=O)CC[C@]4(C)[C@H]3CC[C@]12C [compound 21, 6β-hydroxyprogesterone]",,,6.91 ± 0.10,116%,
"CC(=O)[C@H]1CC[C@H]2[C@@H]3C[C@@H](C)[C@@]4(O)CC(=O)CC[C@]4(C)[C@H]3CC[C@]12C [compound 22, 5α-hydroxy-6β-methylpregnan-3,20-dione]",5010 nM,95%,,,
"CC(=O)[C@H]1CC[C@H]2[C@@H]3CCC4=CC(=O)CC[C@]4(C)[C@H]3[C@@H](O)C[C@]12C [compound 23, 11β-hydroxyprogesterone]",18.6 nM,90%,,,5 fold
"CC(=O)[C@H]1CC[C@H]2[C@@H]3CCC4=CC(=O)CC[C@]4(C)[C@H]3[C@H](O)C[C@]12C [compound 24, 11α-hydroxyprogesterone]",,,6.90 ± 0.08,100%,35 fold
